According to ChEMBL document CHEMBL1275334, “5-Piperazinyl-3-sulfonylindazoles as potent and selective 5-hydroxytryptamine-6 antagonists” (J Med Chem, 2010):
The source made the active and inactive calls. The rule behind the calls is not given here.

Key:
[1] = molecular target: T1, 5-hydroxytryptamine receptor 6 (Homo sapiens, UniProt P50406); test: Displacement of [3H]LSD from human cloned 5HT6 receptor expressed in human HeLa cells; type: cell-based
Procedure, shortened: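 Radioligand displacement of [3H]LSD from cloned human 5-HT6 receptor stably expressed in HeLa cells. All test substances were used as HCl salts. Ki was determined in triplicate.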

[2] = molecular target: T1, 5-hydroxytryptamine receptor 6; test: Antagonist activity at human cloned 5HT6 receptor expressed in human HeLa cells by cyclase assay relative to control; type: functional, cell-based
[3] = molecular target: T1, 5-hydroxytryptamine receptor 6; test: Antagonist activity at human cloned 5HT6 receptor expressed in human HeLa cells by cyclase assay; type: functional, cell-based
[4] = molecular target: T2, 5-hydroxytryptamine receptor 1A (Homo sapiens, UniProt P08908); test: Displacement of [3H]LSD from human cloned 5HT1A receptor expressed in human HeLa cells; type: cell-based
T2 sequence (P08908 whole entry): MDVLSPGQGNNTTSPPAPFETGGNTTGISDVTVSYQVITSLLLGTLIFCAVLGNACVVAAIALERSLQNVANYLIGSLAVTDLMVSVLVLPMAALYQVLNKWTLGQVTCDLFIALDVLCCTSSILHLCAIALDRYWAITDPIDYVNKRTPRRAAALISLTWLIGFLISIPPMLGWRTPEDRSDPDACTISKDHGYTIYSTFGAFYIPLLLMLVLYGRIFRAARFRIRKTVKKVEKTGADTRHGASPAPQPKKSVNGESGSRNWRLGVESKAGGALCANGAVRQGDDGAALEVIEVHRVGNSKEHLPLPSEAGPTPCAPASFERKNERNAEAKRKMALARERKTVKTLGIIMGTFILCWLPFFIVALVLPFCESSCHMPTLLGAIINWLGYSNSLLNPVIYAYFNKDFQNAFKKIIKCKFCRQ

[5] = molecular target: 5-hydroxytryptamine receptor 1B (Homo sapiens, UniProt P28222); test: Displacement of [3H]LSD from human cloned 5HT1B receptor expressed in human HeLa cells; type: cell-based
[6] = molecular target: 5-hydroxytryptamine receptor 1D (Homo sapiens, UniProt P28221); test: Displacement of [3H]LSD from human cloned 5HT1D receptor expressed in human HeLa cells; type: cell-based
[7] = molecular target: T3, 5-hydroxytryptamine receptor 2B (Homo sapiens, UniProt P41595); test: Displacement of [3H]LSD from human cloned 5HT2B receptor expressed in human HeLa cells; type: cell-based
[8] = molecular target: T4, 5-hydroxytryptamine receptor 2C (Homo sapiens, UniProt P28335); test: Displacement of [3H]LSD from human cloned 5HT2C receptor expressed in human HeLa cells; type: cell-based
T4 sequence (P28335 whole entry): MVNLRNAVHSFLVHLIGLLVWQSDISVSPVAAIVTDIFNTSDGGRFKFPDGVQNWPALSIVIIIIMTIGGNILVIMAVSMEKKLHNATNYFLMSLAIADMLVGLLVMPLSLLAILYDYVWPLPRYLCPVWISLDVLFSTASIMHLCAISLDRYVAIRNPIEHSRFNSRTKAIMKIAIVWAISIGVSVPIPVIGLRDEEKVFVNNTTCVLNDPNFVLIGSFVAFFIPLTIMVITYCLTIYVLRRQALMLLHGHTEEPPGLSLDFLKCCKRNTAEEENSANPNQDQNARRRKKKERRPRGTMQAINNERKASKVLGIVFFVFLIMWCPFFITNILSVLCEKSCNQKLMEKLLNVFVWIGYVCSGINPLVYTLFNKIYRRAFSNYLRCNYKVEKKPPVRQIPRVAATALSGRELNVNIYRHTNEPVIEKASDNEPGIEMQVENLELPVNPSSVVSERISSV

[9] = molecular target: 5-hydroxytryptamine receptor 7 (Homo sapiens, UniProt P34969); test: Displacement of [3H]LSD from human cloned 5HT7 receptor expressed in human HeLa cells; type: cell-based
[10] = molecular target: T5, Alpha-2A adrenergic receptor (Homo sapiens, UniProt P08913); test: Displacement of [3H]LSD from human cloned alpha2A adrenergic receptor expressed in human HeLa cells; type: cell-based
T5 sequence (P08913 whole entry): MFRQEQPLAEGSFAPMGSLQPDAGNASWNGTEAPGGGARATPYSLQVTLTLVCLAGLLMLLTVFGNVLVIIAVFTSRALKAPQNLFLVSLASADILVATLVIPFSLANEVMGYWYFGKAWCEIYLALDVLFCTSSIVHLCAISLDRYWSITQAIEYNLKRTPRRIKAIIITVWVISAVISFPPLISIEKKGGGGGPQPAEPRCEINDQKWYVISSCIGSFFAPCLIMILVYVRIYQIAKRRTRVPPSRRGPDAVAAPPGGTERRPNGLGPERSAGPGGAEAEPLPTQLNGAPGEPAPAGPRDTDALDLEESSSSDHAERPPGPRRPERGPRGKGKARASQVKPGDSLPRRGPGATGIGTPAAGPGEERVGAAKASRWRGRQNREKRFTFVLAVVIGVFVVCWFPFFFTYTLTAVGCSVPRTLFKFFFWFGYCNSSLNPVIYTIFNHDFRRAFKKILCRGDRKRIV

D(2) dopamine receptor = D(2) dopamine receptor (Homo sapiens, UniProt P14416); test: Displacement of [3H]LSD from human cloned dopamine D2 receptor expressed in human HeLa cells; type: cell-based
[11] = molecular target: T3, 5-hydroxytryptamine receptor 2B; test: Agonist activity at human recombinant 5HT2B receptor expressed in CHOK1 cells at 0.0001 to 10 uM by FLIPR assay; type: functional, cell-based; conditions: CHO-K1

T1 sequence (P50406 whole entry): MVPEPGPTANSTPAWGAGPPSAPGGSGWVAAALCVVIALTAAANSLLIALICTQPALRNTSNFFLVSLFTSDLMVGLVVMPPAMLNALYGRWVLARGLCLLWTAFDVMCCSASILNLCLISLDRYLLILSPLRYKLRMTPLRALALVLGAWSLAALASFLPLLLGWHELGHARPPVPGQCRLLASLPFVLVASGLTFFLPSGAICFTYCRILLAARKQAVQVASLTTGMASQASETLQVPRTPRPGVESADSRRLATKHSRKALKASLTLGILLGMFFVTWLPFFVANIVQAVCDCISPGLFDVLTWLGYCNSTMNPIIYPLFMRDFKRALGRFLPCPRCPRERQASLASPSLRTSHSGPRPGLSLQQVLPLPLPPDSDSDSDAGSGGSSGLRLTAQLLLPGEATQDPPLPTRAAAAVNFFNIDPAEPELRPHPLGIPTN
T3 sequence (P41595 whole entry): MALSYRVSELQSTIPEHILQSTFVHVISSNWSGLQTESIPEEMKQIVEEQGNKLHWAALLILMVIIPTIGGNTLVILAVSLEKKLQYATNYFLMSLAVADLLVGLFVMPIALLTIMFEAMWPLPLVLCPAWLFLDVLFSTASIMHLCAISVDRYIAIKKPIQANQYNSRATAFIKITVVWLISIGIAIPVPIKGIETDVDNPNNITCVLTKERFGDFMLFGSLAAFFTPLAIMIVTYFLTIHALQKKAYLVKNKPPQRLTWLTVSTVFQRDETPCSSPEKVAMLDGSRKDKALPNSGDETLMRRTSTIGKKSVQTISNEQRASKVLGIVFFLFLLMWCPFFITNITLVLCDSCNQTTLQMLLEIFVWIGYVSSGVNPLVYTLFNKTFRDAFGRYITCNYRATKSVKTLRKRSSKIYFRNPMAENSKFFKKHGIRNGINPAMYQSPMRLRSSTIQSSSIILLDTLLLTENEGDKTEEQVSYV
Chain of 5-hydroxytryptamine receptor 1D (P28221 whole entry): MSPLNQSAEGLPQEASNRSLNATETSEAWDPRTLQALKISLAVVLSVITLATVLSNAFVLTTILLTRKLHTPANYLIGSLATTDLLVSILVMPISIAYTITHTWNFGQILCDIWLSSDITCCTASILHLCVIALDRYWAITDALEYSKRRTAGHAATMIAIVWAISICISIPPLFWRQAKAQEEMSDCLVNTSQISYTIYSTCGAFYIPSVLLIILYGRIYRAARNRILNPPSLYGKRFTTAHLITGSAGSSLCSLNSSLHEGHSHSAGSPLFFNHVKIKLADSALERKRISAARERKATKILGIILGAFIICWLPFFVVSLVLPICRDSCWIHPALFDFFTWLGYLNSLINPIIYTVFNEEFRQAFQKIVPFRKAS
Chain of D(2) dopamine receptor (P14416 whole entry): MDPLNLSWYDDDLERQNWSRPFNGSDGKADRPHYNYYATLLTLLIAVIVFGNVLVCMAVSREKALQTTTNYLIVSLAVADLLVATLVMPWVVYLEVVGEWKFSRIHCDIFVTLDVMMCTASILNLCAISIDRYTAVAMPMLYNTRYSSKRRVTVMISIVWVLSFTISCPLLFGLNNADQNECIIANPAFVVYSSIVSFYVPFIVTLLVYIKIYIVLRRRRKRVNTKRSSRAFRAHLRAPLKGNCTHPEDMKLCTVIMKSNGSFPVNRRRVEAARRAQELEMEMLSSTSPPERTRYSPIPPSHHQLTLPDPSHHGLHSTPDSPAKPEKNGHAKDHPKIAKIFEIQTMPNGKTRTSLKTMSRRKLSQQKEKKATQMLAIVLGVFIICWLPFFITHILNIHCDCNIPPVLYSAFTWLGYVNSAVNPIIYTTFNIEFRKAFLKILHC
Chain of 5-hydroxytryptamine receptor 7 (P34969 whole entry): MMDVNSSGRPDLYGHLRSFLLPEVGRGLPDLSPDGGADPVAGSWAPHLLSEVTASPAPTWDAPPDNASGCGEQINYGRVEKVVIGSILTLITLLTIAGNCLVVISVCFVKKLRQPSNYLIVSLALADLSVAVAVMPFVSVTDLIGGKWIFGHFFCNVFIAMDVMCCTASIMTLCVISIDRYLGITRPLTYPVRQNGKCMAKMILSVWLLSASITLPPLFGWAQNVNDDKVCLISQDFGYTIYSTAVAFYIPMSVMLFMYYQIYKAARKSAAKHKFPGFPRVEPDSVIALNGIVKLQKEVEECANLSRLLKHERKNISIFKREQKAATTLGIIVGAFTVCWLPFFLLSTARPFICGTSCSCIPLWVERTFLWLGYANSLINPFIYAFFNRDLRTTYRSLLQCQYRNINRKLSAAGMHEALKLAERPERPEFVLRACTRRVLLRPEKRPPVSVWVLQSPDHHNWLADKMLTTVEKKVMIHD
Chain of 5-hydroxytryptamine receptor 1B (P28222 whole entry): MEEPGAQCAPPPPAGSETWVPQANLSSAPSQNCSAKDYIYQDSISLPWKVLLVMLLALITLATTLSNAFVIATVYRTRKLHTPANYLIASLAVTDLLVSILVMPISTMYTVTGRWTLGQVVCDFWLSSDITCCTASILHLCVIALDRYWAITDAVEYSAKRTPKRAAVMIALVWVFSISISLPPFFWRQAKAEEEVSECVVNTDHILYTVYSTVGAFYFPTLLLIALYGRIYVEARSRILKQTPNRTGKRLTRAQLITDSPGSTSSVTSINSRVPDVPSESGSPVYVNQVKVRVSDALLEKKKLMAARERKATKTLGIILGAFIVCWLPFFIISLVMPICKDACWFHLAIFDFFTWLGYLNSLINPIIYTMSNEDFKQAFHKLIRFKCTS

Compound | Ki [1] [nM] | Imax [2] [%] | IC50 [3] [nM] | other results
Cn1nc(S(=O)(=O)c2ccccc2)c2cc(N3CCNCC3)ccc21 | 3.2 | 100 | – | –
O=S(=O)(c1ccc(Cl)cc1)c1n[nH]c2cccc(N3CCNCC3)c12 | 125 | – | – | –
COc1cccc(S(=O)(=O)c2n[nH]c3ccc(N4CCN(C)CC4)cc23)c1 | 1.1 | 100 | 57 | –
CN1CCN(c2ccc3[nH]nc(S(=O)(=O)c4ccc(F)cc4)c3c2)CC1 | 5.2 | 98 | 467 | –
CN1CCN(c2ccc3[nH]nc(S(=O)(=O)c4ccccc4Cl)c3c2)CC1 | – | 100 | 101 | –
CN1CCN(c2cccc3c(S(=O)(=O)c4cccc5ccccc45)n[nH]c23)CC1 | 4.6 | 100 | 17 | –
CC(C)n1nc(S(=O)(=O)c2cccc3ccccc23)c2cc(N3CCNCC3)ccc21 | 2.9 | 100 | – | Ki [4]: > 5000 nM; Ki [5]: > 5000 nM; Ki [6]: > 5000 nM; Ki [7]: 96 nM; Ki [8]: 1080 nM; Ki [9]: > 5000 nM; Ki [10]: > 5000 nM; Ki (D(2) dopamine receptor): 2040 nM; Activity [11]: inactive
COc1ccc(S(=O)(=O)c2n[nH]c3cccc(N4CCNCC4)c23)cc1 | 88 | – | – | –
CCCn1nc(S(=O)(=O)c2cccc3ccccc23)c2cc(N3CCNCC3)ccc21 | – | – | 2.2 | –
O=S(=O)(c1cccc(F)c1)c1n[nH]c2cccc(N3CCNCC3)c12 | 134 | – | – | –
COc1ccc(S(=O)(=O)c2n[nH]c3ccc(N4CCN(C)CC4)cc23)cc1 | – | 100 | 544 | –
Cc1ccc(S(=O)(=O)c2n[nH]c3cccc(N4CCNCC4)c23)cc1 | 134 | – | – | –
Cc1ccc(S(=O)(=O)c2n[nH]c3cc(N4CCNCC4)ccc23)cc1 | 27 | – | – | –
O=S(=O)(c1cccc(F)c1)c1n[nH]c2cc(N3CCNCC3)ccc12 | 11 | – | – | –
CCn1nc(S(=O)(=O)c2ccccc2)c2cc(N3CCNCC3)ccc21 | 2.9 | 100 | – | –
CN1CCN(c2ccc3[nH]nc(S(=O)(=O)c4cccc(F)c4)c3c2)CC1 | 1.7 | 99 | 132 | –
CCn1nc(S(=O)(=O)c2cccc3ccccc23)c2cc(N3CCN(C)CC3)ccc21 | 1.7 | 100 | – | –
CN1CCN(c2ccc3[nH]nc(S(=O)(=O)c4ccc(Cl)cc4)c3c2)CC1 | 8.1 | 100 | 108 | –
Cn1nc(S(=O)(=O)c2cccc3ccccc23)c2cc(N3CCNCC3)ccc21 | – | 99 | – | Ki [4]: 1780 nM; Ki [5]: 3620 nM; Ki [6]: 2760 nM; Ki [7]: 87 nM; Ki [8]: 3650 nM; Ki [9]: > 5000 nM; Ki [10]: > 5000 nM; Ki (D(2) dopamine receptor): 2240 nM; Activity [11]: inactive

Compound | Ki [1] [nM] | Imax [2] [%] | IC50 [3] [nM] | other results
CCn1nc(S(=O)(=O)c2cccc3ccccc23)c2cc(N3CCNCC3)ccc21 | – | 100 | – | –
O=S(=O)(c1ccc(C(F)(F)F)cc1)c1n[nH]c2cc(N3CCNCC3)ccc12 | 207 | – | – | –
CN1CCN(c2ccc3[nH]nc(S(=O)(=O)c4ccccc4F)c3c2)CC1 | 5.5 | 100 | 54 | –
CC(C)Cn1nc(S(=O)(=O)c2cccc3ccccc23)c2cc(N3CCNCC3)ccc21 | – | 100 | – | Ki [4]: > 5000 nM; Ki [5]: > 5000 nM; Ki [6]: > 5000 nM; Ki [7]: 281 nM; Ki [8]: 1880 nM; Ki [9]: > 5000 nM; Ki [10]: > 5000 nM; Ki (D(2) dopamine receptor): 1900 nM; Activity [11]: inactive
O=S(=O)(c1cccc2ccccc12)c1n[nH]c2cccc(N3CCNCC3)c12 | 48 | – | – | –
COc1ccc(S(=O)(=O)c2n[nH]c3cc(N4CCNCC4)ccc23)cc1 | 124 | – | – | –
CN1CCN(c2ccc3[nH]nc(S(=O)(=O)c4c(Cl)cccc4Cl)c3c2)CC1 | 2.6 | 100 | 40 | –
CCCn1nc(S(=O)(=O)c2cccc3ccccc23)c2cc(N3CCN(C)CC3)ccc21 | 1.8 | 100 | – | –
CN1CCN(c2ccc3[nH]nc(S(=O)(=O)c4cccs4)c3c2)CC1 | 7.8 | 96 | 331 | –
CC(C)Cn1nc(S(=O)(=O)c2cccc3ccccc23)c2cc(N3CCN(C)CC3)ccc21 | 1.4 | 100 | – | –
CN1CCN(c2ccc3[nH]nc(S(=O)(=O)c4cccc(Cl)c4)c3c2)CC1 | 1 | 100 | 62 | –
CN1CCN(c2ccc3c(c2)c(S(=O)(=O)c2cccc4ccccc24)nn3Cc2ccccc2)CC1 | – | 100 | – | –
O=S(=O)(c1cccc2ccccc12)c1n[nH]c2cc(N3CCNCC3)ccc12 | 22 | – | – | –
Cc1ccc(S(=O)(=O)c2n[nH]c3ccc(N4CCN(C)CC4)cc23)cc1 | 4.9 | 100 | 112 | –
Cc1cccc(S(=O)(=O)c2n[nH]c3ccc(N4CCN(C)CC4)cc23)c1 | 0.9 | 100 | 38 | –
CC(C)n1nc(S(=O)(=O)c2cccc3ccccc23)c2cc(N3CCN(C)CC3)ccc21 | 1.8 | 98 | – | –
O=S(=O)(c1ccc(Cl)cc1)c1n[nH]c2cc(N3CCNCC3)ccc12 | 110 | – | – | –
CN1CCN(c2ccc3c(c2)c(S(=O)(=O)c2cccc4ccccc24)nn3C)CC1 | 1.7 | 100 | – | –
CN1CCN(c2ccc3[nH]nc(S(=O)(=O)c4ccccc4)c3c2)CC1 | 1.9 | 99 | 8.8 | Ki [4]: > 5000 nM; Ki [5]: > 5000 nM; Ki [6]: > 5000 nM; Ki [7]: 978 nM; Ki [8]: 3070 nM; Ki [9]: 753 nM; Ki [10]: > 5000 nM; Ki (D(2) dopamine receptor): 355 nM; Activity [11]: inactive
